{"data": "Experimental data pooled from the literature", "FLT3 R834Q": "Receptor-type tyrosine-protein kinase FLT3 (FLT3, Homo sapiens, UniProt P36888, R834Q)", "FLT3 N841I": "Receptor-type tyrosine-protein kinase FLT3 (FLT3, Homo sapiens, UniProt P36888, N841I)", "FLT3 D835V": "Receptor-type tyrosine-protein kinase FLT3 (FLT3, Homo sapiens, UniProt P36888, D835V)", "FLT3 K663Q": "Receptor-type tyrosine-protein kinase FLT3 (FLT3, Homo sapiens, UniProt P36888, K663Q)", "FLT3 D835H": "Receptor-type tyrosine-protein kinase FLT3 (FLT3, Homo sapiens, UniProt P36888, D835H)", "FLT3 D835Y": "Receptor-type tyrosine-protein kinase FLT3 (FLT3, Homo sapiens, UniProt P36888, D835Y)", "FLT3": "Receptor-type tyrosine-protein kinase FLT3 (FLT3, Homo sapiens, UniProt P36888)", "FLT3 D835V/ITD": "Receptor-type tyrosine-protein kinase FLT3 (FLT3, Homo sapiens, UniProt P36888, D835V/ITD)", "FLT3 autoinhibited": "Receptor-type tyrosine-protein kinase FLT3, autoinhibited (FLT3, Homo sapiens, UniProt P36888)", "note": "Each line is one published result; the experiments were not run side by side."}
{"Compound": "Cc1c(NC(=O)c2cc(C(N)=O)nc3cc(F)ccc23)c(C(F)(F)F)nn1Cc1ccc(C(C)(C)C)cc1", "target": "FLT3 R834Q", "test": "cell-free assay, competition with immobilised ligand", "conditions": "1 µM", "remaining binding": "100%"}
{"Compound": "COc1ccnn2ncc(-c3ccnc(N(C)C)n3)c12", "target": "FLT3 N841I", "test": "binding", "conditions": "1 µM", "remaining binding": "100%"}
{"Compound": "O=C(NCCCN1CCOCC1)c1ccc(Nc2nccc(-c3cc4ccccc4s3)n2)cc1", "target": "FLT3 D835V", "test": "binding, competition with immobilised ligand", "conditions": "1 µM", "remaining binding": "3.4%"}
{"Compound": "CCC(=O)N[C@H]1CC[C@@H](C(=O)N(C)c2ccc(-c3nc4ccccc4o3)cc2)C1", "target": "FLT3 K663Q", "test": "cell-free assay, competition with immobilised ligand", "conditions": "1 µM", "remaining binding": "88%"}
{"Compound": "c1cncc(-c2cccc(Nc3nccc(NC4CCCCC4)n3)c2)c1", "target": "FLT3 D835H", "test": "binding, competition with immobilised ligand", "conditions": "10 µM", "remaining binding": "1.6%"}
{"Compound": "CC(=O)N1CCC(c2ccc(C(=O)NC(=N)N)cc2C(F)(F)F)CC1", "target": "FLT3 K663Q", "test": "cell-free assay, competition with immobilised ligand", "conditions": "1 µM", "remaining binding": "100%"}
{"Compound": "O=C(NC1CCC1)c1ccc2nc(-c3cccc(NS(=O)(=O)NCCN4CCCCC4)c3)cn2c1", "target": "Receptor-type tyrosine-protein kinase FLT3 (FLT3, Homo sapiens, UniProt P36888, ITD)", "test": "cell-free assay, competition with immobilised ligand", "conditions": "10 µM", "remaining binding": "100%"}
{"Compound": "O=C(c1ccc(Nc2nccc(-c3cc4ccccc4s3)n2)cc1)N1CCC(N2CCCC2)CC1", "target": "FLT3 D835Y", "test": "binding, competition with immobilised ligand", "conditions": "1 µM", "remaining binding": "28%"}
{"Compound": "CN(C)c1ncc(F)c(-c2cnn3ncccc23)n1", "target": "FLT3", "test": "binding", "conditions": "1 µM", "remaining binding": "100%"}
{"Compound": "O=C(NCCCN1CCOCC1)c1ccc(Nc2ncc(Cl)c(-c3ccc(Cl)s3)n2)cc1", "target": "FLT3 D835Y", "test": "binding, competition with immobilised ligand", "conditions": "1 µM", "remaining binding": "1.8%"}
{"Compound": "C[C@H]1CCN(c2nccc(-c3cnn4ncccc34)n2)C1", "target": "FLT3", "test": "binding", "conditions": "1 µM", "remaining binding": "81%"}
{"Compound": "COc1ncc2cc3ccccc3nc2c1C#N", "target": "FLT3 D835Y", "test": "cell-free assay, competition with immobilised ligand", "conditions": "5 µM", "remaining binding": "92%"}
{"Compound": "O=C(NCCCC1CCCCC1)c1ccc(CNC(=O)c2cnn(-c3ccccc3)c2C(F)(F)F)cc1", "target": "FLT3 D835V/ITD", "test": "cell-free assay, competition with immobilised ligand", "conditions": "0.1 µM", "remaining binding": "100%"}
{"Compound": "CN1CCN(c2ccc(Nc3nccc(-c4cccc([N+](=O)[O-])c4)n3)cc2C(F)(F)F)CC1", "target": "FLT3 N841I", "test": "binding", "conditions": "10 µM", "remaining binding": "0.05%"}
{"Compound": "c1cnn2ncc(-c3ccnc(N4CCC45COC5)n3)c2c1", "target": "FLT3 autoinhibited", "test": "binding", "conditions": "1 µM", "remaining binding": "58%"}
{"Compound": "O=C(NCC1CCOCC1)c1n[nH]cc1NC(=O)c1c(F)cccc1F", "target": "FLT3 N841I", "test": "binding, competition with immobilised ligand", "conditions": "1 µM", "remaining binding": "100%"}
{"Compound": "CN(C)c1nccc(-c2cnn3ncccc23)n1", "target": "FLT3 D835H", "test": "binding", "conditions": "1 µM", "remaining binding": "100%"}
{"Compound": "CCN1CCN(Cc2ccc(C(=O)Nc3ccc(C)c(Oc4ccc5c(c4)CC(=O)N5)c3)cc2C(F)(F)F)CC1", "target": "FLT3 R834Q", "test": "binding, competition with immobilised ligand", "conditions": "1 µM", "remaining binding": "100%"}
{"Compound": "COc1ccc2c(O[C@@H]3C[C@H]4C(=O)N[C@]5(C(=O)O)CC5/C=C\\CCCCC[C@H](NC(=O)OC5CCCC5)C(=O)N4C3)cc(-c3csc(NC(=O)C(C)C)n3)nc2c1C (stereo partly drawn)", "target": "FLT3 R834Q", "test": "cell-free assay, competition with immobilised ligand", "conditions": "1 µM", "remaining binding": "92%"}
{"Compound": "CN(CCCC(F)(F)F)c1nccc(-c2cnn3ncccc23)n1", "target": "FLT3 D835V", "test": "binding", "conditions": "1 µM", "remaining binding": "84%"}
{"Compound": "CCCOc1ccc([C@@H]2[C@@H](C(=O)O)[C@H](c3ccc4c(c3)OCO4)CN2CC(=O)Nc2c(CC)cccc2CC)cc1", "target": "FLT3 N841I", "test": "cell-free assay, competition with immobilised ligand", "conditions": "1 µM", "remaining binding": "88%"}
{"Compound": "CC1CCCN1c1nccc(-c2cnn3ncccc23)n1 (stereo not drawn)", "target": "FLT3 D835Y", "test": "binding", "conditions": "1 µM", "remaining binding": "100%"}
{"Compound": "COc1cnc(Nc2cccc(S(N)(=O)=O)c2)nc1N1CCN(c2ccccc2)C(=O)C1", "target": "FLT3 D835H", "test": "binding, competition with immobilised ligand", "conditions": "1 µM", "remaining binding": "93%"}
{"Compound": "Nc1ncc2c(n1)-c1c([nH]c3ccc(C#CC4CC4)cc13)CCCC2", "target": "FLT3 R834Q", "test": "binding, competition with immobilised ligand", "conditions": "1 µM", "remaining binding": "79%"}
{"Compound": "Cc1noc([C@H]2C[C@@H](c3ccc(C(F)(F)F)cc3)CN(C(=O)N3CCS(=O)(=O)C3)C2)n1", "target": "FLT3 D835H", "test": "cell-free assay, competition with immobilised ligand", "conditions": "1 µM", "remaining binding": "100%"}
{"Compound": "N[C@H]1CCN(c2nccc(-c3cnn4ncccc34)n2)C1", "target": "FLT3 K663Q", "test": "binding", "conditions": "1 µM", "remaining binding": "100%"}
{"Compound": "CNC(=O)[C@@H]1CC[C@@H](n2c(-c3ccc4cnccc4c3)nc3ccc(C(=O)NCc4cccc(C(N)=O)c4)cc32)C1", "target": "FLT3 N841I", "test": "binding, competition with immobilised ligand", "conditions": "1 µM", "remaining binding": "100%"}
{"Compound": "O=C1NC(c2ccccn2)Sc2ccccc21 (stereo not drawn)", "target": "FLT3 K663Q", "test": "cell-free assay, competition with immobilised ligand", "conditions": "1 µM", "remaining binding": "82%"}
{"Compound": "C=CC(=O)N1CCC(C(=O)NCC(=O)N2CCN(c3nc(-c4cnc(N)nc4C(F)F)nc(N4CCOCC4)n3)CC2)CC1", "target": "FLT3", "test": "binding, competition with immobilised ligand", "conditions": "1 µM", "remaining binding": "91%"}
{"Compound": "Cc1cnc(Nc2ccc(C(=O)N3CCC(N4CCCC4)CC3)cc2)nc1-c1cc2ccccc2s1", "target": "FLT3 N841I", "test": "binding, competition with immobilised ligand", "conditions": "1 µM", "remaining binding": "0%"}
{"Compound": "C[C@@H](c1ccc(-n2cnc3c(N)ncnc32)cc1)N1CCc2nn(C)c(Cc3ccccc3)c2C1=O", "target": "FLT3 K663Q", "test": "binding, competition with immobilised ligand", "conditions": "0.1 µM", "remaining binding": "77%"}
{"Compound": "O=C(c1ccc(Nc2ncc(Cl)c(-c3cc4ccccc4s3)n2)cc1)N1CCC(N2CCCC2)CC1", "target": "FLT3 autoinhibited", "test": "binding, competition with immobilised ligand", "conditions": "1 µM", "remaining binding": "27%"}
{"Compound": "CN1CCN(c2ccc(Nc3nccc(-c4ccccc4)n3)cc2C(F)(F)F)CC1", "target": "FLT3 D835V", "test": "binding", "conditions": "10 µM", "remaining binding": "0%"}
{"Compound": "O=C(c1ccc(Nc2ncc(Cl)c(-c3ccc(Cl)s3)n2)cc1)N1CCC(N2CCCC2)CC1", "target": "FLT3 D835V/ITD", "test": "binding, competition with immobilised ligand", "conditions": "1 µM", "remaining binding": "1.1%"}
{"Compound": "COc1cnc(Nc2cccc(S(N)(=O)=O)c2)nc1N1CCN(c2ccccc2)CC1", "target": "FLT3 D835Y", "test": "binding, competition with immobilised ligand", "conditions": "1 µM", "remaining binding": "61%"}
{"Compound": "O=C(Nc1c[nH]nc1C(=O)NC1CCNCC1)c1cc(F)cc(F)c1", "target": "FLT3 N841I", "test": "binding, competition with immobilised ligand", "conditions": "1 µM", "remaining binding": "100%"}
